Converted amounts (≈) assume the structure as drawn. The source made the active and inactive calls. No cut-off for these calls is given here.
Key:
[1] = tested on: Candida albicans; experiment: Antifungal activity against Candida albicans CIP 118079 after 24 hrs by liquid-phase turbidimetric system; assay type: functional; settings: for MIC: CIP 118079, 24 h
How it was run: (§1)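 Fungal growth followed in liquid culture by turbidimetry, read automatically every 30 min over 24 h, with compounds tested at various concentrations.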

[2] = tested on: Saccharomyces cerevisiae; experiment: Antimicrobial activity against Saccharomyces cerevisiae ATCC 28383 after 24 hrs by liquid-phase turbidimetric system; assay type: functional, organism-based; how it was run: as §1

| Structure (SMILES) | MIC [1] [µg/mL] | Activity [2] | Activity [1] |
| --- | --- | --- | --- |
| CCCCCCCCCCCCCC(=O)O[C@H](C[C@H](O)[C@H](O)[C@H](C)O)c1coc(Cc2cnco2)n1 | 0.8 (≈ 1.57 µM) | inactive | – |
| CO[C@@H](C(=O)N[C@H]1CCCCNC1=O)[C@H](O)[C@@H](O)[C@H](O)/C=C/C(C)C | – | inactive | inactive |
| CC(C)CCCCCCCCCCCC(=O)O[C@@H](C)[C@@H](O)[C@@H](O)C[C@@H](O)c1coc(Cc2cnco2)n1 | 0.8 (≈ 1.53 µM) | inactive | – |
| CC(C)CCCCCCCCCCCC(=O)O[C@H](C[C@H](O)[C@H](O)[C@H](C)O)c1coc(Cc2cnco2)n1 | 0.8 (≈ 1.53 µM) | inactive | – |
| CCCCCCCCCCCCCC(=O)O[C@H]1CC[C@H](NC(=O)[C@H](OC)[C@H](O)[C@@H](O)[C@H](O)/C=C/C(C)C)C(=O)NC1 | – | inactive | inactive |
| CC(C)CCCCCCCCCCCCC(=O)O[C@H](C[C@H](O)[C@H](O)[C@H](C)O)c1coc(Cc2cnco2)n1 | 0.8 (≈ 1.49 µM) | inactive | – |
| CCCCCCCCCCCCCC(=O)O[C@H]1CC[C@H](NC(=O)[C@H](OC)[C@H](O)[C@@H](O)[C@H](O)/C=C/C(C)C)C(=O)N(C)C1 | – | inactive | inactive |
| CO[C@@H](C(=O)N[C@H]1CC[C@H](OC(=O)CCCCCCCCCCCC(C)C)CNC1=O)[C@H](O)[C@@H](O)[C@H](O)/C=C/C(C)C | – | inactive | inactive |
| C[C@H](O)[C@@H](O)[C@@H](O)C[C@@H](O)c1coc(Cc2cnco2)n1 | – | inactive | inactive |

The next lines start with results.

| MIC [1] [µg/mL] | Structure (SMILES) | Activity [2] | Activity [1] |
| --- | --- | --- | --- |
| 0.8 (≈ 1.49 µM) | CCCCCCCCCCCCCCCC(=O)O[C@@H](C)[C@@H](O)[C@@H](O)C[C@@H](O)c1coc(Cc2cnco2)n1 | inactive | – |
| 0.8 (≈ 1.49 µM) | CC(C)CCCCCCCCCCCCC(=O)O[C@@H](C)[C@@H](O)[C@@H](O)C[C@@H](O)c1coc(Cc2cnco2)n1 | inactive | – |
| 0.8 (≈ 1.57 µM) | CCCCCCCCCCCCCC(=O)O[C@@H](C)[C@@H](O)[C@@H](O)C[C@@H](O)c1coc(Cc2cnco2)n1 | inactive | – |
| 0.8 (≈ 1.53 µM) | CCCCCCCCCCCCCCC(=O)O[C@H](C[C@H](O)[C@H](O)[C@H](C)O)c1coc(Cc2cnco2)n1 | inactive | – |
| 0.8 (≈ 1.49 µM) | CCCCCCCCCCCCCCCC(=O)O[C@H](C[C@H](O)[C@H](O)[C@H](C)O)c1coc(Cc2cnco2)n1 | inactive | – |
| 0.8 (≈ 1.53 µM) | CCCCCCCCCCCCCCC(=O)O[C@@H](C)[C@@H](O)[C@@H](O)C[C@@H](O)c1coc(Cc2cnco2)n1 | inactive | – |

Reference: ChEMBL document CHEMBL1141840, “Antifungal metabolites from the marine sponge Pachastrissa sp.: new bengamide and bengazole derivatives” (1999)
